Variants at the floor of the assay were thinned out.
B1: tRNA (parent)
chain: GUUCCGUUGGCGUAAUGGUAACGCGUCUCCCUCCUAAGGAGAAGACUGCGGGUUCGAGUCCCGUACGGAACG

Variants of: B1
Test: yeast fitness relative to wild type (ratio to wild type); higher = fitter; tRNA-Arg(CCU), competitive growth, 37 C, YPD
In short: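 The tRNA-Arg(CCU) gene variants were made by chemical synthesis with a 3% per-site mutation rate at 69 sites and inserted at the native genomic locus of Saccharomyces cerevisiae. After pooling, the strains were competed in YPD at 37°C for 24 hours in six parallel replicates. Gene amplicons from the start population and each end population were read by 100-nucleotide paired-end sequencing, and Darwinian fitness relative to wild type was taken from genotype frequency changes. Genotypes needed ≥ 100 starting reads, and estimates < 0.5 were set to 0.5.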

Variant	yeast fitness
G23A G25A A40U C61U	≤ 0.5
G23A C30A	0.792
G23A C27A A57U	0.634
G23A C33G C46G C66A	0.529
G23A C33G	≤ 0.5
G23A C33U	0.547
G23A A36U G39C G50A	≤ 0.5
G23A G39C A69U	≤ 0.5
G23A C33G C49A U54G A65G	0.617
G23A C31U C33G	0.523
G23A A40C C55G	≤ 0.5
G23A C33G A43G A69C	≤ 0.5
G23A C31U G56U A65U G68C	≤ 0.5
G23A A69C	0.793
G23A A69U	0.726
G23A C33G U35G C60U C62G A69U	≤ 0.5
G23A A37G G68A	0.682
G23A C55A C61A	0.568
G23A C27U A45U	0.668
G23A C29U C30A C46G	≤ 0.5
G23A C46G	0.683
G23A C30G A69U	≤ 0.5
G23A C27A U54A G56A C66G	≤ 0.5
G23A C55U G63C	≤ 0.5

Variant	yeast fitness
G23A G48C	0.759
G23A C62A	0.516
G23A C33U C34U A40U	≤ 0.5
G23A C24U G38C A70C	≤ 0.5
G23A C29G G68C	≤ 0.5
G23A C33G A43C	≤ 0.5
G23A C60A	≤ 0.5
G23A G50C	0.58
G23A G50A	0.819
G23A C29A C31G	0.664
G23A C33A C34G	≤ 0.5
G23A C24A C31A A36G	≤ 0.5
G23A G52A G63A	≤ 0.5
G23A C30U U54C	0.528
G23A C34G	0.582
G23A C30A A43U	≤ 0.5
G23A A36G A69C	0.708
G23A C34A G52C G63C	≤ 0.5
G23A C24G C29U G41A	≤ 0.5
G23A C27U C60G	0.525
G23A G38A A69C	≤ 0.5
C22U U64C	0.977
G23A C30G A42G	0.524
G23A C33G U35G C60A C62U	≤ 0.5

Variant	yeast fitness
G23A C33U A69U	≤ 0.5
G23A C30U C66U	≤ 0.5
G23A C29G C30G C49A G56C C61U	0.702
G23A C30G C33G A36U C46G C55G	0.589
G23A C27U C29U G39A G58A A65C	≤ 0.5
G23A C30U C55U G67C	≤ 0.5
G23A G39C C49A	≤ 0.5
G23A C31A G50C C55G	0.548
G23A G41C	0.803
G23A A40C U53C	≤ 0.5
C22U U47C G51C	0.54
G23A A40U C49U C60A G63A	≤ 0.5
G23A C30U G48A C55A	≤ 0.5
G23A C60G G67A	≤ 0.5
G23A G38C	0.599
G23A G38A	0.643
G23A G38C A40C A43C	≤ 0.5
G23A G25C C46G G48A C66A	≤ 0.5
G23A C30U U35G A45U A57C	0.533
G23A C31A	0.644
G23A C33G G50A	0.53
G23A C49U U54C	≤ 0.5
G23A C30G C33G A36U C46G C55G C61U	0.567
G23A C30U A37C U54C	≤ 0.5

Variant	yeast fitness
G23A C30U C33A G41C A42U A43G	≤ 0.5
G23A G25A	0.958
G23A C29U A45U	0.967
G23A A65C	0.816
G23A A65U	0.916
G23A A65G	0.907
G23A C29A G68A	≤ 0.5
G23A C29G A65G	≤ 0.5
G23A C46U U59C	0.587
G23A A37C C49U C62U A70G	≤ 0.5
G23A C29U C30A	0.565
G23A C27U C34U A45C A65C	0.532
G23A C61G	0.714
G23A C61A	0.539
G23A C61U	0.665
G23A C29G A45U C46U C60G C61U A69G	≤ 0.5
G23A C33G G63A	0.594
G23A A36G C55G	0.578
G23A C34U A43U G44C	≤ 0.5
G23A C27U C34U A45C	≤ 0.5
G23A C30U A70C	≤ 0.5
G23A A42C C60U C61G	≤ 0.5
C22U U47C C62U	0.667
G23A C61U G67A	0.525

Variant	yeast fitness
G23A C24G U32G	0.609
G23A C30G G67A	0.726
G23A C49G	0.873
G23A C49A	0.526
G23A A43U G50A U54G G68C	≤ 0.5
G23A C29G A45U C60G C61U A69G	0.59
G23A C24A C31A A36G G44A C60U C62A	≤ 0.5
G23A C29U	0.923
G23A C29G	0.625
G23A C29A	0.536
G23A C30U C49A A57U A70C	≤ 0.5
G23A C30U C55A	0.573
G23A C33G U35G	≤ 0.5
G23A C49A U59C C62U A65U	≤ 0.5
G23A A40U	0.842
G23A C30U U53A	≤ 0.5
G23A C29G C55A	0.536
G23A C31U A69U	0.675
C22U U54A C55U G63A	0.54
G23A C30U C33A G41C A42U	0.555
G23A C30A A37G	≤ 0.5
G23A A70C	0.74
G23A A57C A65U	≤ 0.5
G23A A43G A70U	0.648

Variant	yeast fitness
G23A C24U U35A C60A A69C	0.607
G23A G56A	0.924
G23A C27G C29U G56A	≤ 0.5
G23A C31U G48C C55G A69U	≤ 0.5
G23A C30U C55A G68C	≤ 0.5
G23A C24G G25A G48A	≤ 0.5
C22U U47C G52A	≤ 0.5
G23A G44C C61G	≤ 0.5
G23A C30G A65U	≤ 0.5
G23A A45G A69C	0.507
C22U U47G U59A	≤ 0.5
G23A C30A A37G C66U	0.539
G23A C30A G51A	0.562
G23A C55U G58A	≤ 0.5
G23A G38A G39C G50A G56C	≤ 0.5
G23A A45C	0.846
G23A A45G	0.645
G23A A45U	0.674
G23A C30U A69G A70G	≤ 0.5
G23A A42G G51A C61U	≤ 0.5
G23A G38A C55U	≤ 0.5
G23A A42G A45U G63C U64C	0.638
G23A C33G U54A G56C	≤ 0.5
C22U U54G A65G G68U A70C	≤ 0.5

Variant	yeast fitness
G23A C55U	0.625
G23A A36U G39C	0.518
G23A A43G U64C	≤ 0.5
G23A C30G C55U G63A	0.582
G23A C30A C46G	0.706
G23A C30A C55U	≤ 0.5
G23A A43C	0.826
G23A A43G	0.684
G23A A43U	0.699
G23A G39C A40U G68A	≤ 0.5
G23A C27U A65U	0.658
G23A C31U C33G G63U	≤ 0.5
C22U U54C C55A A65G C66U	≤ 0.5
G23A C24G	≤ 0.5
C22U U47C G51C C66U	≤ 0.5
G23A C27A	0.821
G23A C29U C31U A42G C61A	≤ 0.5
G23A G39C A40G	≤ 0.5
G23A A37G	0.57
G23A G38A G41C G50C C55G	0.696
G23A A36G	0.668
G23A C27U A69G	≤ 0.5
C22U U59A	0.705
